Experimental data reported in PubChem BioAssay AID624406 (The Scripps Research Institute Molecular Screening Center, 2012).
Calls of active or inactive are those of the source.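 Rule for the calls: active = inhibition of radioligand binding at or above 50% in any panel; inactive = inhibition below 50%.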

Columns and labels:
Assay in all cases: off-target binding at receptors and transporters, profiling panel, selectivity assay for HCV core dimerization inhibitor project, cell-based, radioligand binding, Ricerca panel (AID 624406)
Histamine H2 = settings: at 10 µM, hits give high values
Summary of the method: (§1)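 Read-out basis: % radioligand displacement, negatives meaning binding stimulation; controls: reference standards in each run; repeats: duplicates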

Calcium Channel N-Type = settings: at 10 µM, hits give high values
Summary of the method: as §1

[1] = system: Transporter, Dopamine (DAT); settings: at 10 µM, hits give high values
Summary of the method: as §1

Bradykinin B1 = settings: at 10 µM, hits give high values
Summary of the method: as §1

[2] = target: Voltage-gated inwardly rectifying potassium channel KCNH2 (Homo sapiens) (UniProt Q12809); settings: Potassium Channel hERG, at 10 µM, hits give high values
Summary of the method: as §1

Imidazoline I2 = settings: central, at 10 µM, hits give high values
Summary of the method: as §1

Opiate mu (OP3, MOP) = settings: at 10 µM, hits give high values
Summary of the method: as §1

[3] = system: Voltage-dependent L-type calcium channel subunit beta-4 (Rattus norvegicus) + Pro-epidermal growth factor (Homo sapiens) + Estrogen receptor (Homo sapiens) + Glucocorticoid receptor (Homo sapiens) + 5-hydroxytryptamine receptor 1A (Homo sapiens) + Alpha-2A adrenergic receptor (Homo sapiens) + Adenosine receptor A3 (Homo sapiens) + Androgen receptor (Homo sapiens) + Muscarinic acetylcholine receptor M1 (Homo sapiens) + D(4) dopamine receptor (Homo sapiens) + Alpha-2A adrenergic receptor (Rattus norvegicus) + Sodium- and chloride-dependent GABA transporter 1 (Rattus norvegicus) + Endothelin receptor type B (Homo sapiens) + Histamine H2 receptor (Homo sapiens) + Endothelin-1 receptor (Homo sapiens) + Neuropeptide Y receptor type 1 (Homo sapiens) + B2 bradykinin receptor (Homo sapiens) + Sodium-dependent serotonin transporter (Homo sapiens) + Histamine H1 receptor (Homo sapiens) + Mu-type opioid receptor (Homo sapiens) + D(3) dopamine receptor (Homo sapiens) + Delta-type opioid receptor (Homo sapiens) + Kappa-type opioid receptor (Homo sapiens) + Glutamate receptor ionotropic, kainate 3 (Rattus norvegicus) + 5-hydroxytryptamine receptor 3A (Homo sapiens) + Melatonin receptor type 1A (Homo sapiens) + Neuropeptide Y receptor type 2 (Homo sapiens) + P2Y purinoceptor 1 (Rattus norvegicus) + Thyroid hormone receptor alpha (Rattus norvegicus) + Glutamate receptor ionotropic, NMDA 2B (Rattus norvegicus) + Sodium-dependent dopamine transporter (Homo sapiens) + Protein kinase C zeta type …; settings: at 10 µM, hits give high values
Summary of the method: as §1

Calcium Channel L-Type = settings: at 10 µM, hits give high values
Summary of the method: as §1

Adenosine A3 = settings: at 10 µM, hits give high values
Summary of the method: as §1

[4] = target: Muscarinic acetylcholine receptor M1 (Homo sapiens) (UniProt P11229); settings: at 10 µM, hits give high values
Summary of the method: as §1

[5] = system: Epidermal Growth Factor (EGF); settings: at 10 µM, hits give high values
Summary of the method: as §1

Adrenergic alpha1B = settings: at 10 µM, hits give high values
Summary of the method: as §1

Adenosine A1 = settings: at 10 µM, hits give high values
Summary of the method: as §1

[6] = target: Glucocorticoid receptor (Homo sapiens) (UniProt P04150); settings: at 10 µM, hits give high values
Summary of the method: as §1

Transporter, GABA = settings: at 10 µM, hits give high values
Summary of the method: as §1

Sigma 1 = settings: at 10 µM, hits give high values
Summary of the method: as §1

Rolipram = settings: at 10 µM, hits give high values
Summary of the method: as §1

Potassium Channel [KATP] = settings: at 10 µM, hits give high values
Summary of the method: as §1

[7] = target: Neuropeptide Y receptor type 1 (Homo sapiens) (UniProt P25929); settings: Neuropeptide Y Y1, at 10 µM, hits give high values
Summary of the method: as §1

GABAA = settings: central, at 10 µM, hits give high values
Summary of the method: as §1

[8] = target: Estrogen receptor (Homo sapiens) (UniProt P03372); settings: Estrogen Eralpha, at 10 µM, hits give high values
Summary of the method: as §1

[9] = target: Platelet-activating factor receptor (Homo sapiens) (UniProt P25105); settings: Platelet Activating Factor (PAF), at 10 µM, hits give high values
Summary of the method: as §1

Dopamine D2S = settings: at 10 µM, hits give high values
Summary of the method: as §1

Adrenergic beta1 = settings: at 10 µM, hits give high values
Summary of the method: as §1

Nicotinic Acetylcholine = settings: at 10 µM, hits give high values
Summary of the method: as §1

Endothelin ETB = settings: at 10 µM, hits give high values
Summary of the method: as §1

[10] = system: Androgen (Testosterone) AR; settings: at 10 µM, hits give high values
Summary of the method: as §1

[11] = target: Kappa-type opioid receptor (Homo sapiens) (UniProt P41145); settings: Opiate kappa (OP2, KOP), at 10 µM, hits give high values
Summary of the method: as §1

[12] = target: Muscarinic acetylcholine receptor M2 (Homo sapiens) (UniProt P08172); settings: at 10 µM, hits give high values
Summary of the method: as §1

Bradykinin B2 = settings: at 10 µM, hits give high values
Summary of the method: as §1

Interleukin IL-1 = settings: at 10 µM, hits give high values
Summary of the method: as §1

Glutamate Kainate = settings: at 10 µM, hits give high values
Summary of the method: as §1

[13] = target: Muscarinic acetylcholine receptor M3 (Homo sapiens) (UniProt P20309); settings: at 10 µM, hits give high values
Summary of the method: as §1

Glutamate NMDA = settings: at 10 µM, hits give high values
Summary of the method: as §1

Purinergic P2X = settings: at 10 µM, hits give high values
Summary of the method: as §1

Adrenergic alpha1A = settings: at 10 µM, hits give high values
Summary of the method: as §1

[14] = system: Transporter, Norepinephrine (NET); settings: at 10 µM, hits give high values
Summary of the method: as §1

Histamine H3 = settings: at 10 µM, hits give high values
Summary of the method: as §1

[15] = system: Serotonin (5-Hydroxytryptamine) 5-HT3; settings: at 10 µM, hits give high values
Summary of the method: as §1

GABAB1A = settings: at 10 µM, hits give high values
Summary of the method: as §1

[16] = target: Beta-2 adrenergic receptor (Homo sapiens) (UniProt P07550); settings: Adrenergic beta2, at 10 µM, hits give high values
Summary of the method: as §1

Cannabinoid CB1 = settings: at 10 µM, hits give high values
Summary of the method: as §1

Dopamine D4.2 = settings: at 10 µM, hits give high values
Summary of the method: as §1

[17] = target: 5-hydroxytryptamine receptor 1A (Homo sapiens) (UniProt P08908); settings: Serotonin (5-Hydroxytryptamine) 5-HT1A, at 10 µM, hits give high values
Summary of the method: as §1

[18] = system: Transporter, Serotonin (5-Hydroxytryptamine); settings: at 10 µM, hits give high values
Summary of the method: as §1

[19] = target: D(1A) dopamine receptor (Homo sapiens) (UniProt P21728); settings: Dopamine D1, at 10 µM, hits give high values
Summary of the method: as §1

[20] = target: Delta-type opioid receptor (Homo sapiens) (UniProt P41143); settings: Opiate delat1 (OP1, DOP), at 10 µM, hits give high values
Summary of the method: as §1

[21] = target: 5-hydroxytryptamine receptor 2B (Homo sapiens) (UniProt P41595); settings: Serotonin (5-Hydroxytryptamine) 5-HT2B, at 10 µM, hits give high values
Summary of the method: as §1

Adenosine A2A = settings: at 10 µM, hits give high values
Summary of the method: as §1

Purinergic P2Y = settings: at 10 µM, hits give high values
Summary of the method: as §1

[22] = target: Neuropeptide Y receptor type 2 (Homo sapiens) (UniProt P49146); settings: Neuropeptide Y Y2, at 10 µM, hits give high values
Summary of the method: as §1

Endothelin ETA = settings: at 10 µM, hits give high values
Summary of the method: as §1

[23] = target: Alpha-2A adrenergic receptor (Homo sapiens) (UniProt P08913); settings: Adrenergic alpha2A, at 10 µM, hits give high values
Summary of the method: as §1

Thyroid Hormone = settings: at 10 µM, hits give high values
Summary of the method: as §1

[24] = target: D(3) dopamine receptor (Homo sapiens) (UniProt P35462); settings: Dopamine D3, at 10 µM, hits give high values
Summary of the method: as §1

Histamine H1 = settings: at 10 µM, hits give high values
Summary of the method: as §1

Prostanoid EP4 = settings: at 10 µM, hits give high values
Summary of the method: as §1

Tachykinin NK1 = settings: at 10 µM, hits give high values
Summary of the method: as §1

[25] = system: Leukotriene, Cysteinyl CysLT1; settings: at 10 µM, hits give high values
Summary of the method: as §1

Melatonin MT1 = settings: at 10 µM, hits give high values
Summary of the method: as §1

Adrenergic alpha1D = settings: at 10 µM, hits give high values
Summary of the method: as §1

Phorbol Ester = settings: at 10 µM, hits give high values
Summary of the method: as §1

Sequence of D(3) dopamine receptor (Homo sapiens) (P35462 whole entry, looked up): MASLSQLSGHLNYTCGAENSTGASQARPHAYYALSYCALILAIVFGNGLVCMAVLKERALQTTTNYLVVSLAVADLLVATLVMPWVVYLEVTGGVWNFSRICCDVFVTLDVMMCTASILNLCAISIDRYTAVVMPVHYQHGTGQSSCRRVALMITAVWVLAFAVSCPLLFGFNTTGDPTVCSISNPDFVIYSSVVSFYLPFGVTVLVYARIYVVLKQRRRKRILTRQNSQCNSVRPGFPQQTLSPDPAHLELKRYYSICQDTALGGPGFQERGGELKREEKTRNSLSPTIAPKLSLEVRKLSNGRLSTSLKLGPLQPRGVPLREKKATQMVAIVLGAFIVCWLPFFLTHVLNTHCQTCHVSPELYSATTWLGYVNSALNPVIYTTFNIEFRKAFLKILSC
Sequence of Neuropeptide Y receptor type 2 (Homo sapiens) (P49146 whole entry, looked up): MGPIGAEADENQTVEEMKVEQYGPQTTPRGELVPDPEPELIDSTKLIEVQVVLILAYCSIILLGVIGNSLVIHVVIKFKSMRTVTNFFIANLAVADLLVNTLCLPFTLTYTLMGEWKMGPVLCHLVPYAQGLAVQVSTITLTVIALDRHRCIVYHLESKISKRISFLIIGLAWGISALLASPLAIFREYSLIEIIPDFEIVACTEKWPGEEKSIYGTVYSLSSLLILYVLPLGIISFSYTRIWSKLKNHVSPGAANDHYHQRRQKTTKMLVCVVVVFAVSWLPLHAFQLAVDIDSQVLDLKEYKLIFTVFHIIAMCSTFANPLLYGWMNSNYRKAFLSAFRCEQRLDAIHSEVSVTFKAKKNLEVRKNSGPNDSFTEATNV
Sequence of Voltage-gated inwardly rectifying potassium channel KCNH2 (Homo sapiens) (Q12809 whole entry, looked up): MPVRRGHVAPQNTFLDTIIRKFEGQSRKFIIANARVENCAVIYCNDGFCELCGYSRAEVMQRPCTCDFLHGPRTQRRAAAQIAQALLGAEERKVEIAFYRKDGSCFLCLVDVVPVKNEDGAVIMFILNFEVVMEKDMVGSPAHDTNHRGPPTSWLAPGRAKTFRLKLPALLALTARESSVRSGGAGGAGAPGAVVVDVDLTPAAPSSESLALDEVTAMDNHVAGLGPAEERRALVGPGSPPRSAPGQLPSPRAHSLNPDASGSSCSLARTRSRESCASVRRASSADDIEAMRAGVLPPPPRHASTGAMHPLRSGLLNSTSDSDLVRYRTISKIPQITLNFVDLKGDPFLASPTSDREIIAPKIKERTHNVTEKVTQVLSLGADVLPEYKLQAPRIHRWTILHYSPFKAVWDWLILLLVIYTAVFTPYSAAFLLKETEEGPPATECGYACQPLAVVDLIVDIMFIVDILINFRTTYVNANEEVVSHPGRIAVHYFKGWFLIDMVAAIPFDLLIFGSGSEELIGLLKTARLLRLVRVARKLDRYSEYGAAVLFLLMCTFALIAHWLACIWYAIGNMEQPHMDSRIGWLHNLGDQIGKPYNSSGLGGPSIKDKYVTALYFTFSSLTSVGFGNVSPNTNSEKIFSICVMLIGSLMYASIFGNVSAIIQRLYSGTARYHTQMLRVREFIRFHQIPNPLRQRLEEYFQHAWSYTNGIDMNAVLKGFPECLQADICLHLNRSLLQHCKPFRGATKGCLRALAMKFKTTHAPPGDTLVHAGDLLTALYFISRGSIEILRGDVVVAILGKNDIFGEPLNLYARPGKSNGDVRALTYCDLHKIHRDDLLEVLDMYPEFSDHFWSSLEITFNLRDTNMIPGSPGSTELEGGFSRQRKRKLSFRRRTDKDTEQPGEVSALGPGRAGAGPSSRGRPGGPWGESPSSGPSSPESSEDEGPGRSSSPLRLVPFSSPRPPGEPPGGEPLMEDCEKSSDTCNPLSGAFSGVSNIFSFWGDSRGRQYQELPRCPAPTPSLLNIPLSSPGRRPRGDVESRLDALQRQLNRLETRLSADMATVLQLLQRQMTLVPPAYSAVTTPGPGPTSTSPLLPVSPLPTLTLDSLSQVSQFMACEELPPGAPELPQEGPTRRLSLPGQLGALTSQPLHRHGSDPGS
Sequence of Kappa-type opioid receptor (Homo sapiens) (P41145 whole entry, looked up): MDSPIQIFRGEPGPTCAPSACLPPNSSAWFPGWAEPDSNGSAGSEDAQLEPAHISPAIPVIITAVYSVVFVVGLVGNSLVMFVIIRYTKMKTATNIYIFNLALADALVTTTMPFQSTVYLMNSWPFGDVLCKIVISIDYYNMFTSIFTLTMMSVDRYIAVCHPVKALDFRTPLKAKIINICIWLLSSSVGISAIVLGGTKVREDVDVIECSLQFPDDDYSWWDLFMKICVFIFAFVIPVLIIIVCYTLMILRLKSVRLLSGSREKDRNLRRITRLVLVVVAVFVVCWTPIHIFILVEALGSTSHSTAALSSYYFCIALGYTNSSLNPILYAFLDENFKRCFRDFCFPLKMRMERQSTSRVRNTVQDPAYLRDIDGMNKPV
Sequence of 5-hydroxytryptamine receptor 1A (Homo sapiens) (P08908 whole entry, looked up): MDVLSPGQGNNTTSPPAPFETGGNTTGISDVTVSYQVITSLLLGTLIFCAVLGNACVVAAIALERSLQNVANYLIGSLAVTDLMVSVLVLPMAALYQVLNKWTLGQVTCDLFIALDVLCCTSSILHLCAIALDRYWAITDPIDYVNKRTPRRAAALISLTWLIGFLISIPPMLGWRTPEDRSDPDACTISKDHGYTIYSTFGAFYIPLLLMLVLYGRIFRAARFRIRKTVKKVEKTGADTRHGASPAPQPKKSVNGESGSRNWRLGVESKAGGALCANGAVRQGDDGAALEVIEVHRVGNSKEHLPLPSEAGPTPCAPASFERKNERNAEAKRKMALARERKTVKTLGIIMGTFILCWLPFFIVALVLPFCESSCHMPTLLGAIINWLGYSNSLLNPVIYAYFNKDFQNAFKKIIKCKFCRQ
Sequence of Estrogen receptor (Homo sapiens) (P03372 whole entry, looked up): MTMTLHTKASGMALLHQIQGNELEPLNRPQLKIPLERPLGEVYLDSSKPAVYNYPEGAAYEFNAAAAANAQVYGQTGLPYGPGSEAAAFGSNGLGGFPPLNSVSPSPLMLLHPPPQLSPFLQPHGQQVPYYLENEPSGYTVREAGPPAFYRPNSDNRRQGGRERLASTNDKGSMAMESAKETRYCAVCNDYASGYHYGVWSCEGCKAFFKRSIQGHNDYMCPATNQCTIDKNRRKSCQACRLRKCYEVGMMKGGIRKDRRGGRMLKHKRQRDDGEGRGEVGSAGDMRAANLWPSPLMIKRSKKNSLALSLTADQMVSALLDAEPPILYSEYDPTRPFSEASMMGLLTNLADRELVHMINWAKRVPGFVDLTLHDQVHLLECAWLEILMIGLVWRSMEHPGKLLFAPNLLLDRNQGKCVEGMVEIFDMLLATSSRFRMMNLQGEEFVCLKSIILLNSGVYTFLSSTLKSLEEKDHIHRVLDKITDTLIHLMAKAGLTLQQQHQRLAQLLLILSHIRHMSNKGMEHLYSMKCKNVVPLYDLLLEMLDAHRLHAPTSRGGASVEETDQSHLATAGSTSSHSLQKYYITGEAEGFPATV
Sequence of Delta-type opioid receptor (Homo sapiens) (P41143 whole entry, looked up): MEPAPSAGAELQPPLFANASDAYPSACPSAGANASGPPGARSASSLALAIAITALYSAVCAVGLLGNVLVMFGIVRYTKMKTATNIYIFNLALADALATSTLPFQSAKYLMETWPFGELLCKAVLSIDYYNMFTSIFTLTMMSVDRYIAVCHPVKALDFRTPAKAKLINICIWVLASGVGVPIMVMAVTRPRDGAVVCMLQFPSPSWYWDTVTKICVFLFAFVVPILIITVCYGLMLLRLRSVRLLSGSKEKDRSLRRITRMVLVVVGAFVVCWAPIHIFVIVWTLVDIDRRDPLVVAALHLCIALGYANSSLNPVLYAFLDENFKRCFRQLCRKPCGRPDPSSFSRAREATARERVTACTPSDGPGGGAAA
Sequence of Beta-2 adrenergic receptor (Homo sapiens) (P07550 whole entry, looked up): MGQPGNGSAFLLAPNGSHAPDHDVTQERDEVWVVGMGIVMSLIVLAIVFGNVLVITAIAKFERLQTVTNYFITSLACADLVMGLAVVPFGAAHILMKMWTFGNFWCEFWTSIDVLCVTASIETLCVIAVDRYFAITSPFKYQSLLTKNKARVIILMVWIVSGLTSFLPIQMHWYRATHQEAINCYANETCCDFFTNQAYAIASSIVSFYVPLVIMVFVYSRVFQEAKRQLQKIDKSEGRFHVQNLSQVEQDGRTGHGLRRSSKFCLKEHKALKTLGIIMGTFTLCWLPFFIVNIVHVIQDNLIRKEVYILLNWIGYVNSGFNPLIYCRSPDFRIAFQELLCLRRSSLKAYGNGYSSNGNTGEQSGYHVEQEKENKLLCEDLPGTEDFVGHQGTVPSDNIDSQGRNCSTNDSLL
Sequence of Muscarinic acetylcholine receptor M3 (Homo sapiens) (P20309 whole entry, looked up): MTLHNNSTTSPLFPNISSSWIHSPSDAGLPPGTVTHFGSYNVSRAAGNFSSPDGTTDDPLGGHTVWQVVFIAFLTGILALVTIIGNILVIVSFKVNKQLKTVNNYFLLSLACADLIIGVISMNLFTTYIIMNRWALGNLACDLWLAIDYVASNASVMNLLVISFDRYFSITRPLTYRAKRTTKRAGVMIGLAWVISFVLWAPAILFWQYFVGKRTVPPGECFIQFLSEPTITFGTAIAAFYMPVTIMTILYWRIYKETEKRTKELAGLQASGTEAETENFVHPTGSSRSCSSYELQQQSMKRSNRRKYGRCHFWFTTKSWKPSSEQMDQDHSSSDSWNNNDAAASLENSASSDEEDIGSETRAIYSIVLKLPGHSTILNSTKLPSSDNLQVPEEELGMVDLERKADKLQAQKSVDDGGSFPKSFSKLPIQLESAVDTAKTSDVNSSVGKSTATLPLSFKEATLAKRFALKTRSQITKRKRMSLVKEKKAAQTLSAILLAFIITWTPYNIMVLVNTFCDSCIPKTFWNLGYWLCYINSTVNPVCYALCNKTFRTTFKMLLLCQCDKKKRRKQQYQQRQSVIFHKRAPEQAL

For `Cc1ccc(Cc2c(C)nc3nc(SCC(=O)NCCN4CCNCC4)nn3c2C)cc1`, the inhibition of radioligand binding (Histamine H2) was 6% (inactive), the inhibition of radioligand binding (Calcium Channel N-Type) was 5% (inactive) and the inhibition of radioligand binding [1] was 62%. For the same compound, the inhibition of radioligand binding (Bradykinin B1) was 5% (inactive), the inhibition of radioligand binding [2] was 13% (inactive) and the inhibition of radioligand binding (Imidazoline I2) was 31% (inactive). For the same compound, the inhibition of radioligand binding (Opiate mu (OP3, MOP)) was 11% (inactive), the inhibition of radioligand binding [3] was 1% (inactive) and the inhibition of radioligand binding (Calcium Channel L-Type; Benzothiazepine site) was 11% (inactive). For the same compound, the inhibition of radioligand binding (Calcium Channel L-Type; Dihydropyridine site) was 3% (inactive), the inhibition of radioligand binding (Adenosine A3) was 2% (inactive) and the inhibition of radioligand binding [4] was 42% (inactive). For the same compound, the inhibition of radioligand binding [5] was 7% (inactive), the inhibition of radioligand binding (Adrenergic alpha1B) was 63% and the inhibition of radioligand binding (Adenosine A1) was 9% (inactive). For the same compound, the inhibition of radioligand binding [6] was 17% (inactive), the inhibition of radioligand binding (Transporter, GABA) was 2% (inactive) and the inhibition of radioligand binding (Sigma 1) was 12% (inactive). For the same compound, the inhibition of radioligand binding (Rolipram) was 1% (inactive), the inhibition of radioligand binding (Potassium Channel [KATP]) was -11% (inactive) and the inhibition of radioligand binding [7] was 0% (inactive). The inhibition of radioligand binding (GABAA; Flunitrazepam site) was 19% (inactive), the inhibition of radioligand binding (GABAA; Muscimol site) was 26% (inactive) and the inhibition of radioligand binding [8] was -4% (inactive). For the same compound, the inhibition of radioligand binding [9] was 3% (inactive), the inhibition of radioligand binding (Dopamine D2S) was 5% (inactive) and the inhibition of radioligand binding (Adrenergic beta1) was -2% (inactive). For the same compound, the inhibition of radioligand binding (Nicotinic Acetylcholine) was 1% (inactive), the inhibition of radioligand binding (Endothelin ETB) was -1% (inactive) and the inhibition of radioligand binding [10] was 7% (inactive). The inhibition of radioligand binding [11] was 18% (inactive), the inhibition of radioligand binding [12] was 49% (inactive) and the inhibition of radioligand binding (Bradykinin B2) was -4% (inactive). The inhibition of radioligand binding (Interleukin IL-1) was 13% (inactive), the inhibition of radioligand binding (Glutamate Kainate) was 16% (inactive) and the inhibition of radioligand binding [13] was 54%. The inhibition of radioligand binding (Glutamate NMDA; Glycine site) was 10% (inactive), the inhibition of radioligand binding (Glutamate NMDA; Phencyclidine site) was 12% (inactive) and the inhibition of radioligand binding (Glutamate NMDA; agonist site) was 3% (inactive). For the same compound, the inhibition of radioligand binding (Purinergic P2X) was 6% (inactive), the inhibition of radioligand binding (Adrenergic alpha1A) was 27% (inactive) and the inhibition of radioligand binding [14] was 17% (inactive). The inhibition of radioligand binding (Histamine H3) was 9% (inactive), the inhibition of radioligand binding [15] was -4% (inactive) and the inhibition of radioligand binding (GABAB1A) was 7% (inactive). For the same compound, the inhibition of radioligand binding [16] was 14% (inactive), the inhibition of radioligand binding (Cannabinoid CB1) was 9% (inactive) and the inhibition of radioligand binding (Dopamine D4.2) was -1% (inactive). For the same compound, the inhibition of radioligand binding [17] was 15% (inactive), the inhibition of radioligand binding [18] was 16% (inactive) and the inhibition of radioligand binding [19] was 6% (inactive). For the same compound, the inhibition of radioligand binding [20] was -3% (inactive), the inhibition of radioligand binding [21] was 21% (inactive) and the inhibition of radioligand binding (Adenosine A2A) was -2% (inactive). The inhibition of radioligand binding (Purinergic P2Y) was 3% (inactive), the inhibition of radioligand binding [22] was -3% (inactive) and the inhibition of radioligand binding (Endothelin ETA) was -5% (inactive). For the same compound, the inhibition of radioligand binding [23] was 16% (inactive), the inhibition of radioligand binding (Thyroid Hormone) was 5% (inactive) and the inhibition of radioligand binding [24] was 0% (inactive). The inhibition of radioligand binding (Histamine H1) was 24% (inactive), the inhibition of radioligand binding (Prostanoid EP4) was 1% (inactive) and the inhibition of radioligand binding (Tachykinin NK1) was 24% (inactive). The inhibition of radioligand binding [25] was -7% (inactive), the inhibition of radioligand binding (Melatonin MT1) was 3% (inactive) and the inhibition of radioligand binding (Adrenergic alpha1D) was 60%. For the same compound, the inhibition of radioligand binding (Phorbol Ester) was -1% (inactive).
